“And” between values parts separate entries of the source, which are not always exact repeats. Equal values may be shown once. Each block holds one compound with its values, some of them ahead of it.
Experiments:
ATP-citrate synthase [1] = target: T1, ATP-citrate synthase (Rattus norvegicus, UniProt P16638); assay: Inhibitory activity was tested against rat ATP-Citrate Lyase (ACL) enzyme
T1 sequence (P16638 whole entry): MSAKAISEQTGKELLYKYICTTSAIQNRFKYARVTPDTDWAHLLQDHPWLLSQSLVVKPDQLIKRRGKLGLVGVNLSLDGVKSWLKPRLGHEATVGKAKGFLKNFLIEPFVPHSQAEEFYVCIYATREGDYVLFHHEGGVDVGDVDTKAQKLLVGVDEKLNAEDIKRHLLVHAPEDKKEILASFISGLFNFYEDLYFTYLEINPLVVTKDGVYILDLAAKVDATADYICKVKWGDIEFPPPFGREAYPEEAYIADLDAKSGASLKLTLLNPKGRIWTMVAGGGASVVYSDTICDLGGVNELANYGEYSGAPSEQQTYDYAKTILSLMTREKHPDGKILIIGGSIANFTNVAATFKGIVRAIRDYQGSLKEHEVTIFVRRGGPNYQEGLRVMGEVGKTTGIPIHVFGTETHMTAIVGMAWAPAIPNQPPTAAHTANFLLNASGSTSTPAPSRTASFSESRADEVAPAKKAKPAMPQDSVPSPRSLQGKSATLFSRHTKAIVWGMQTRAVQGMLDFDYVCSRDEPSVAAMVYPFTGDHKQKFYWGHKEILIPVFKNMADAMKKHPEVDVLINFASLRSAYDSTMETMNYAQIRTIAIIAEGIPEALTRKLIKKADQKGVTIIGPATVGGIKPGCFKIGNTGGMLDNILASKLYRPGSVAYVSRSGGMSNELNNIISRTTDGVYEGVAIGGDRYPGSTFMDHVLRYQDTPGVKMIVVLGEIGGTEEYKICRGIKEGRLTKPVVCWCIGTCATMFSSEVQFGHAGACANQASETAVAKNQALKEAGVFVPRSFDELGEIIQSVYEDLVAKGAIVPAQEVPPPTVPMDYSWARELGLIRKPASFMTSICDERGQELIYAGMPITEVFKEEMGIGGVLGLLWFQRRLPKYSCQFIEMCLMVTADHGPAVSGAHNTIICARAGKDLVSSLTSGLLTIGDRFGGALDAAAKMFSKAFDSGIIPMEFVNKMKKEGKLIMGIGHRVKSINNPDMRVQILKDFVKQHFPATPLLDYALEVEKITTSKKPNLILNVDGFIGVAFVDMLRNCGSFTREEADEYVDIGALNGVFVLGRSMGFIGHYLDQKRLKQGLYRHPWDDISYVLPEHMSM

HepG2 [2] = assay: Inhibition of ATP levels in HepG2 cells was measured at 100 uM concentration.; assay type: functional, Homo sapiens; parameters: scale not given: the % may be the effect or the level left
Method in brief: (§1)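 Compounds were applied to HepG2 cells as their γ-lactone prodrugs. De novo cholesterol synthesis, fatty acid synthesis and cellular ATP levels were each expressed as % of control. Significance was marked at p < 0.001.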

ATP-citrate synthase [3] = target: T2, ATP-citrate synthase (Homo sapiens, UniProt P53396); assay: Inhibitory activity was tested against human recombinant ATP-Citrate Lyase (ACL) enzyme
T2 sequence (P53396 whole entry): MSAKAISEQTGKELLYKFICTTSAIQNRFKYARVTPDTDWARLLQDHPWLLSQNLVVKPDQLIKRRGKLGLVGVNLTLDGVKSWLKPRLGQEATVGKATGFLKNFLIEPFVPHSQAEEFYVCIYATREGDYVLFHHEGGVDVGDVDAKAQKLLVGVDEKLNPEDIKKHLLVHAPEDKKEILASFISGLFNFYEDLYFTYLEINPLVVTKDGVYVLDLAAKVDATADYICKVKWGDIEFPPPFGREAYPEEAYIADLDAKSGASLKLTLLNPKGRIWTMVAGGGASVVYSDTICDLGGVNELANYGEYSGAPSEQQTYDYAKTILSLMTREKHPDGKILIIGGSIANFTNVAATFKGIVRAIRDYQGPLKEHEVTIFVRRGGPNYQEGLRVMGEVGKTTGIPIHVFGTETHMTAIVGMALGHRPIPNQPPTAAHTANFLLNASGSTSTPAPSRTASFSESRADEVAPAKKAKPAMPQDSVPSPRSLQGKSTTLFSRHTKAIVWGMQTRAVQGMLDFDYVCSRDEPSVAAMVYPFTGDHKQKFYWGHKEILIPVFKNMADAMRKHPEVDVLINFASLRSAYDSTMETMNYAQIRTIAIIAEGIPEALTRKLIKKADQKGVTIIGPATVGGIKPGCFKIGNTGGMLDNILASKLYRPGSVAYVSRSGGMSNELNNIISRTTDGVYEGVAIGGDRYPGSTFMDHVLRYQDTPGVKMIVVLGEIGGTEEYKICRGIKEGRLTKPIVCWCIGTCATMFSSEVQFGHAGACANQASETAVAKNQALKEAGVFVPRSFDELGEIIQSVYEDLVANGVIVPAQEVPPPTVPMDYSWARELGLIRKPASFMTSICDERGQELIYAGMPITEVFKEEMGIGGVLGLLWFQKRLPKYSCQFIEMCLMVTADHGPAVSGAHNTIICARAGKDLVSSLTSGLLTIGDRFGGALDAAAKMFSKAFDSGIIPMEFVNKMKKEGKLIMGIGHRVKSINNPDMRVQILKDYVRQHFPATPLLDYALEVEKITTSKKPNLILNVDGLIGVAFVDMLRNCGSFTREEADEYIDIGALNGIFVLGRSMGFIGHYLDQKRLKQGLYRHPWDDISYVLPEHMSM
Method in brief: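 Recombinant human ACL enzyme. Compounds purified as γ-lactones were hydrolysed back to the open hydroxy diacid with excess aqueous NaOH before being added to the assay buffer mix. Potency is reported as the reversible Ki for enzyme inhibition.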

HepG2 [4] = assay: Inhibition of cholesterol synthesis in HepG2 cells was measured at 100 uM concentration.; assay type: functional, Homo sapiens; parameters: scale not given: the % may be the effect or the level left; method in brief: as §1
HepG2 [5] = assay: Inhibition of cholesterol synthesis in HepG2 cells was measured at 10 uM concentration.; assay type: functional, Homo sapiens; parameters: scale not given: the % may be the effect or the level left; method in brief: as §1
HepG2 [6] = assay: Inhibition of ATP levels in HepG2 cells was measured at 10 uM concentration.; assay type: functional, Homo sapiens; parameters: scale not given: the % may be the effect or the level left; method in brief: as §1
HepG2 [7] = assay: Inhibition of cholesterol synthesis in HepG2 cells was measured at 3 uM concentration.; assay type: functional, Homo sapiens; parameters: scale not given: the % may be the effect or the level left; method in brief: as §1
HepG2 [8] = assay: (§2) Inhibition of fatty acid synthesis in HepG2 cells was measured at 10 uM concentration.; assay type: functional, Homo sapiens; parameters: scale not given: the % may be the effect or the level left; method in brief: as §1
HepG2 [9] = assay: Inhibition of ATP levels in HepG2 cells was measured at 30 uM concentration.; assay type: functional, Homo sapiens; parameters: scale not given: the % may be the effect or the level left; method in brief: as §1
HepG2 [10] = assay: Inhibition of ATP levels in HepG2 cells was measured at 3 uM concentration.; assay type: functional, Homo sapiens; parameters: scale not given: the % may be the effect or the level left; method in brief: as §1
HepG2 [11] = assay: Inhibition of fatty acid synthesis in HepG2 cells was measured at 3 uM concentration.; assay type: functional, Homo sapiens; parameters: scale not given: the % may be the effect or the level left; method in brief: as §1
HepG2 [12] = assay: as §2; assay type: functional, Homo sapiens; parameters: scale not given: the % may be the effect or the level left; method in brief: as §1; remark: listed apart in the source
HepG2 [13] = assay: Inhibition of ATP levels in HepG2 cells was measured at 1 uM concentration.; assay type: functional, Homo sapiens; parameters: scale not given: the % may be the effect or the level left; method in brief: as §1
HepG2 [14] = assay: Inhibition of cholesterol synthesis in HepG2 cells was measured at 100 uM concentration.; parameters: scale not given: the % may be the effect or the level left
HepG2 [15] = assay: Inhibition of ATP levels in HepG2 cells was measured at 1000 uM concentration.; assay type: functional, Homo sapiens; parameters: scale not given: the % may be the effect or the level left; method in brief: as §1
HepG2 [16] = assay: Inhibition of fatty acid synthesis in HepG2 cells was measured at 100 uM concentration.; parameters: scale not given: the % may be the effect or the level left
HepG2 [17] = assay: Inhibition of fatty acid synthesis in HepG2 cells was measured at 1000 uM concentration.; assay type: functional, Homo sapiens; parameters: scale not given: the % may be the effect or the level left; method in brief: as §1
HepG2 [18] = assay: Inhibition of cholesterol synthesis in HepG2 cells was measured at 1000 uM concentration.; assay type: functional, Homo sapiens; parameters: scale not given: the % may be the effect or the level left; method in brief: as §1
HepG2 [19] = assay: Inhibition of fatty acid synthesis in HepG2 cells was measured at 300 uM concentration.; assay type: functional, Homo sapiens; parameters: scale not given: the % may be the effect or the level left; method in brief: as §1
HepG2 [20] = assay: Inhibition of ATP levels in HepG2 cells was measured at 300 uM concentration.; assay type: functional, Homo sapiens; parameters: scale not given: the % may be the effect or the level left; method in brief: as §1
HepG2 [21] = assay: Inhibition of cholesterol synthesis in HepG2 cells was measured at 300 uM concentration.; assay type: functional, Homo sapiens; parameters: scale not given: the % may be the effect or the level left; method in brief: as §1

Ki (ATP-citrate synthase [1]): 1000 nM
Ki (ATP-citrate synthase [3]): 1000 nM
SMILES: O=C(O)C[C@@](O)(C[C@H](O)CCCCCCc1ccc(Cl)cc1Cl)C(=O)O (stereo in doubt; 45)
Control (HepG2 [2]): 104%
Control (HepG2 [4]): 84%

SMILES: O=C(O)C[C@@]1(O)C[C@@H](CCCCCCc2ccc(Cl)cc2-c2ccccc2)OC1=O
Control (HepG2 [5]): 65% and 60%
Control (HepG2 [6]): 96% and 100%
Control (HepG2 [7]): 101%
Control (HepG2 [8]): 75%
Control (HepG2 [9]): 95%
Control (HepG2 [10]): 98%
Control (HepG2 [11]): 108%
Control (HepG2 [12]): 88%

SMILES: O=C(O)[C@H](O)[C@@]1(O)C[C@@H](CCCCCCc2ccc(Cl)cc2Cl)OC1=O
Control (HepG2 [13]): 103%
Control (HepG2 [5]): 86%
Control (HepG2 [6]): 106%
Control (HepG2 [7]): 69%
Control (HepG2 [8]): 76%
Control (HepG2 [10]): 100%
Control (HepG2 [11]): 74%

SMILES: O=C(O)C[C@@](O)(C(=O)O)[C@H](O)C(=O)O
Control (HepG2 [14]): 110%
Control (HepG2 [15]): 104%
Control (HepG2 [16]): 87%
Control (HepG2 [17]): 57%
Control (HepG2 [18]): 15%
Control (HepG2 [19]): 79%
Control (HepG2 [20]): 103%
Control (HepG2 [21]): 40%

From ChEMBL document CHEMBL1131093, “ATP-Citrate lyase as a target for hypolipidemic intervention. 2. Synthesis and evaluation of (3R,5S)-omega-substituted-3-carboxy-3, 5-dihydroxyalkanoic acids and their gamma-lactone prodrugs as inhibitors of the enzyme in vitro and in vivo” (J Med Chem, 1998)
